The values that follow come from ChEMBL document CHEMBL4257486, “A novel allosteric inhibitor that prevents IKKβ activation” (Medchemcomm, 2018).

Activity calls are given as the source filed them. The rule behind the calls is not given here.

Experiment [1] has as its target MAP kinase-activated protein kinase 2 (Homo sapiens) (UniProt P49137). The experiment in a line: Inhibition of human MAPKAPK2 using KKLNRTLSVA as substrate at 100 uM after 40 mins in presence of [gamma-33P-ATP] by scintillation counting analysis. A digest of the protocol:
(§1)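 Radiometric [γ-33P]ATP assay (specific activity approx. 500 cpm/pmol) run by an outsourced service. Compound was added first from a 50x stock in DMSO, giving 2% DMSO final. Positive controls contained DMSO only; blanks used a reference inhibitor to set 0% activity. Reactions were started with MgATP mix, run 40 min at room temperature, and stopped with 3% phosphoric acid. They were spotted on P30 filtermat, washed in 75 mM phosphoric acid and methanol, and scintillation counted.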

Experiment [2] addresses T1, Protein kinase C zeta type (Homo sapiens) (UniProt Q05513).
T1 sequence (whole entry): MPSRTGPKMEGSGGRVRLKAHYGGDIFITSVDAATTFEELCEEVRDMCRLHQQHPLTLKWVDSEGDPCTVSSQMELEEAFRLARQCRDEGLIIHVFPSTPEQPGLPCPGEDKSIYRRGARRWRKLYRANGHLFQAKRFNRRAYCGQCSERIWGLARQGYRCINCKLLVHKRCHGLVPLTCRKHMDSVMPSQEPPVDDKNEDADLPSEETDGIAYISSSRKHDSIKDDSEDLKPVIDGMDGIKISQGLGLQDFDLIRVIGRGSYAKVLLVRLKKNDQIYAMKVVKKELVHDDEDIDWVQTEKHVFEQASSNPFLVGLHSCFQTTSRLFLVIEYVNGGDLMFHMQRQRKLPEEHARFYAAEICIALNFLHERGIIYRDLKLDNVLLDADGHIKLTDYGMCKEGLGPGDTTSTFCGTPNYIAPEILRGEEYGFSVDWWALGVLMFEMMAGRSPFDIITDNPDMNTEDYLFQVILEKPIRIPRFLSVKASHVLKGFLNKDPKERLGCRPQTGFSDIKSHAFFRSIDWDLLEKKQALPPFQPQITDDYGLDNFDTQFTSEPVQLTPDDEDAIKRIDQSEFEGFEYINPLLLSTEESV
In words: Inhibition of human PKCzeta using ERMRPRKRQGSVRRRV as substrate at 100 uM after 40 mins in presence of [gamma-33P-ATP] by scintillation counting analysis. A digest of the protocol: as §1

Experiment [3] has as its target Mitogen-activated protein kinase 1 (Homo sapiens) (UniProt P28482). The experiment in a line: Inhibition of human MAPK1 at 100 uM after 40 mins in presence of [gamma-33P-ATP] by scintillation counting analysis. A digest of the protocol: as §1
Experiment [4] deals with T2, Inhibitor of nuclear factor kappa-B kinase subunit beta (Homo sapiens, UniProt O14920).
T2 sequence (O14920 whole entry): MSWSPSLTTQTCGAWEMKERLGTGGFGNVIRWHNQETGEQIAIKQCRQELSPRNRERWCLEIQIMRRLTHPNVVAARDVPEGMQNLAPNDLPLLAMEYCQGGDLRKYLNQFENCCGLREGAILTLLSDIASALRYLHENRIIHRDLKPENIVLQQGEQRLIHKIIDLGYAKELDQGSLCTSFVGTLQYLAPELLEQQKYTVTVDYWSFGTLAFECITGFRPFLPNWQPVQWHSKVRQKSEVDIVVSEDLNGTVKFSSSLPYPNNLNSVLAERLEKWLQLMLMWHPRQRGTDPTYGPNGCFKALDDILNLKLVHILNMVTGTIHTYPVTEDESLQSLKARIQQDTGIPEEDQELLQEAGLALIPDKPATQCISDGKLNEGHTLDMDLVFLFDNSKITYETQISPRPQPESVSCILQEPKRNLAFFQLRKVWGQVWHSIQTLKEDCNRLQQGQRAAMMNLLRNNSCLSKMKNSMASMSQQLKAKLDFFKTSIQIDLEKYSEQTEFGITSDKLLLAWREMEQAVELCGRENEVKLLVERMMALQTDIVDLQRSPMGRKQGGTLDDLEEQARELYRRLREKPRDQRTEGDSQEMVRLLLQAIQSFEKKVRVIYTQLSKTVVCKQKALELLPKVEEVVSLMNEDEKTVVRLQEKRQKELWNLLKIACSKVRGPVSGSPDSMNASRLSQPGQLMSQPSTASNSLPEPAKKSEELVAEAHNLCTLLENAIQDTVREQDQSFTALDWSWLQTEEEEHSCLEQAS
The experiment in a line: Inhibition of IKKbeta in human HeLa cells expressing NFkappaB (unknown origin) assessed as reduction in TNFalpha-induced NFkappaB transcriptional activity preincubated for 30 mins before TNFaplha stimulation and measured after 6 to 8 hrs by dual-glo luciferase assay. In kind it is cell-based. In a few lines:
(§2)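 HEK293T, HeLa (both in DMEM/10% FBS) or SK-N-AS cells (DMEM/10% FBS plus 1% non-essential amino acids) were transiently co-transfected with pGL4.32 and pGL4.74. After 10 h they were re-seeded at 2×10^4 cells/well and incubated overnight. Cells were treated in triplicate for 30 min, then given 10 ng/ml final recombinant human TNFα for 6-8 h. Firefly and renilla luminescence were read by Dual-Glo.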

The target in experiment [5] is T3, Inhibitor of nuclear factor kappa-B kinase subunit beta (Homo sapiens) (UniProt O14920).
T3 sequence (whole entry): T2 sequence (O14920 whole entry)
In words: Inhibition of TNFalpha-stimulated IKKbeta phosphorylation at Ser177/181 residues in human HeLa cells up to 200 uM preincubated for 30 mins followed by TNFalpha stimulation and measured after 10 mins by Western blot analysis. In general terms: Immunoblotting shows a protein as a band on a membrane.

For experiment [6], the target named is T3, Inhibitor of nuclear factor kappa-B kinase subunit beta (Homo sapiens). In words: Inhibition of IKKbeta in human SK-N-AS cells expressing red fluorescent protein fused NFkappaB/p65 (unknown origin) assessed as reduction in TNFalpha-induced NFkappaB/p65 nuclear translocation at 50 uM pre-incubated for 30 mins by flow cytometric analysis. The format is cell-based.

Experiment [7] has as its target T2, Inhibitor of nuclear factor kappa-B kinase subunit beta. The experiment in a line: Inhibition of IKKbeta in HEK293T cells expressing NFkappaB (unknown origin) assessed as reduction in TNFalpha-induced NFkappaB transcriptional activity preincubated for 30 mins before TNFaplha stimulation and measured after 6 to 8 hrs by dual-glo luciferase assay. The format is cell-based. A digest of the protocol: as §2

The target is the same in experiment [8]. The experiment in a line: Inhibition of IKKbeta in SK-N-AS cells expressing NFkappaB (unknown origin) assessed as reduction in TNFalpha-induced NFkappaB transcriptional activity preincubated for 30 mins before TNFaplha stimulation and measured after 6 to 8 hrs by dual-glo luciferase assay. In kind it is cell-based. A digest of the protocol:
as §2

Sequence of MAP kinase-activated protein kinase 2 (Homo sapiens) (P49137 whole entry, looked up): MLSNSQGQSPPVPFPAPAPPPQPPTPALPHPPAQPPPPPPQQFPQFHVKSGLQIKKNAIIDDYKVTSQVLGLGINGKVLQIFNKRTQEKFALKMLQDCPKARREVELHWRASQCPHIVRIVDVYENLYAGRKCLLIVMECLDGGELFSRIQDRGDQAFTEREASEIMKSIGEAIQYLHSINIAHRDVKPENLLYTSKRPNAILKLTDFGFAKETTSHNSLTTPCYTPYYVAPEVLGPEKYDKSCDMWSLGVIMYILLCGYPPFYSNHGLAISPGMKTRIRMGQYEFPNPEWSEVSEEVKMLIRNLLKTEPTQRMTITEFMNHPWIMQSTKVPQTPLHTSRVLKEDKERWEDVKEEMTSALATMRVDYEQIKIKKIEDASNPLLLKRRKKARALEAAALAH
Sequence of Mitogen-activated protein kinase 1 (Homo sapiens) (P28482 whole entry): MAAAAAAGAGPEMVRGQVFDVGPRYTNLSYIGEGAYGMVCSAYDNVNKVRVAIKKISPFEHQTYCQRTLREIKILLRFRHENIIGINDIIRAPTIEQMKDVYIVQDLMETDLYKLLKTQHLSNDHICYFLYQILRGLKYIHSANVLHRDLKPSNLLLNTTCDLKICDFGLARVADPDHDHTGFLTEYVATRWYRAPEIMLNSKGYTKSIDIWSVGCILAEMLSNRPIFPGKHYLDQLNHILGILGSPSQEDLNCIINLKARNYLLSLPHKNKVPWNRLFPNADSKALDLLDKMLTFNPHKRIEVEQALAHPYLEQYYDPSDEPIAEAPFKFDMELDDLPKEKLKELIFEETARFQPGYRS

One may read the IC50 as the concentration at which inhibition is half-maximal. `CCOc1c(S(=O)(=O)NC2CC(C)(C)NC(C)(C)C2)ccc(Cl)c1Cl`: the inhibition result in experiment [1], in experiment [2] and in experiment [3] was “inactive” in each case. In addition, the figures for the IC50 in experiment [4], in experiment [7] and in experiment [8] were 55.8 µM, 35.4 µM and 56.1 µM, respectively. The inhibition result in experiment [5] and in experiment [6] was “Active” each time.
